ChEMBL document CHEMBL4689842, “EUbOPEN Chemogenomics Library wave 1” (2021)

Tested on: U2OS
Assay: Multiplex assay against U2OS
Format: toxicity, cell-based
Settings: human
Summary of the method: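 Four dyes were applied at seeding to live cells: Hoechst33342, BioTracker Green Microtubule Cytoskeleton Dye, MitoTracker Red and Annexin V Alexa Fluor 680. Imaging after compound addition used a CQ1 microscope at 37°C and 5% CO2. CellPathfinder machine-learning gating then sorted cells into Hoechst high-intensity objects or normal cells, normal cells into healthy, pyknosed or fragmented nuclei, and pyknosed cells into mitotic or apoptotic, with tubulin, mitochondrial-mass and membrane-permeability phenotypes given as per cents of healthy-nucleus cells.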

[1] = 12 h, 1 µM, compound concentration 1 uM, replicate 1
[2] = 12 h, 1 µM, compound concentration 1 uM, replicate 2
[3] = 12 h, 10 µM, compound concentration 10 uM, replicate 1
[4] = 12 h, 10 µM, compound concentration 10 uM, replicate 2
[5] = 24 h, 1 µM, compound concentration 1 uM, replicate 1
[6] = 24 h, 1 µM, compound concentration 1 uM, replicate 2
[7] = 24 h, 10 µM, compound concentration 10 uM, replicate 1
[8] = 24 h, 10 µM, compound concentration 10 uM, replicate 2
[9] = 12 h, 0 µM, compound concentration 0 uM, replicate 1
[10] = 12 h, 0 µM, compound concentration 0 uM, replicate 2
[11] = 24 h, 0 µM, compound concentration 0 uM, replicate 1
[12] = 24 h, 0 µM, compound concentration 0 uM, replicate 2

Compound: COc1cc2ncnc(Nc3ccc(F)c(Cl)c3)c2cc1NC(=O)/C=C/CN1CCCCC1 [DACOMITINIB ANHYDROUS]
- Population Apoptotic (%) [1]: 5%
- Population Fragmented Nuclei (%) [1]: 6%
- Population Healthy Nuclei (%) [1]: 84%
- Population Hoechst High Intensity Objects (%) [1]: 6%
- Population Membrane Permeable-Phenotype (%) [1]: 72%
- Population Mitochondria Different-Phenotype (%) [1]: 3%
- Population Mitotic Cells (%) [1]: 94%
- Population Normal (%) [1]: 93%
- Population Pyknosed Nuclei (%) [1]: 8%
- Population Tubulin-Different-Phenotype (%) [1]: 45%
- Total Cell Count [1]: 197
- Population Apoptotic (%) [2]: 60%
- Population Fragmented Nuclei (%) [2]: 11%
- Population Hoechst High Intensity Objects (%) [2]: 8%
- Population Membrane Permeable-Phenotype (%) [2]: 24%
- Population Mitochondria Different-Phenotype (%) [2]: 32%
- Population Mitotic Cells (%) [2]: 40%
- Population Normal (%) [2]: 91%
- Population Pyknosed Nuclei (%) [2]: 4%
- Population Tubulin-Different-Phenotype (%) [2]: 69%
- Total Cell Count [2]: 127
- Population Apoptotic (%) [3]: 0%
- Population Fragmented Nuclei (%) [3]: 3%
- Population Healthy Nuclei (%) [3]: 92%
- Population Hoechst High Intensity Objects (%) [3]: 3%
- Population Membrane Permeable-Phenotype (%) [3]: 31%
- Population Mitochondria Different-Phenotype (%) [3]: 7%
- Population Mitotic Cells (%) [3]: 100%
- Population Normal (%) [3]: 96%
- Population Pyknosed Nuclei (%) [3]: 4%
- Population Tubulin-Different-Phenotype (%) [3]: 15%
- Total Cell Count [3]: 182
- Population Fragmented Nuclei (%) [4]: 14%
- Population Healthy Nuclei (%) [4]: 82%
- Population Hoechst High Intensity Objects (%) [4]: 10%
- Population Membrane Permeable-Phenotype (%) [4]: 10%
- Population Mitochondria Different-Phenotype (%) [4]: 17%
- Population Normal (%) [4]: 89%
- Population Pyknosed Nuclei (%) [4]: 2%
- Population Tubulin-Different-Phenotype (%) [4]: 18%
- Total Cell Count [4]: 118
- Population Apoptotic (%) [5]: 46%
- Population Fragmented Nuclei (%) [5]: 9%
- Population Healthy Nuclei (%) [5]: 81%
- Population Hoechst High Intensity Objects (%) [5]: 5%
- Population Membrane Permeable-Phenotype (%) [5]: 65%
- Population Mitochondria Different-Phenotype (%) [5]: 5%
- Population Mitotic Cells (%) [5]: 53%
- Population Normal (%) [5]: 94%
- Population Pyknosed Nuclei (%) [5]: 9%
- Population Tubulin-Different-Phenotype (%) [5]: 39%
- Total Cell Count [5]: 262
- Population Apoptotic (%) [6]: 75%
- Population Fragmented Nuclei (%) [6]: 14%
- Population Healthy Nuclei (%) [6]: 78%
- Population Membrane Permeable-Phenotype (%) [6]: 11%
- Population Mitochondria Different-Phenotype (%) [6]: 50%
- Population Mitotic Cells (%) [6]: 25%
- Population Pyknosed Nuclei (%) [6]: 7%
- Population Tubulin-Different-Phenotype (%) [6]: 58%
- Total Cell Count [6]: 158
- Population Apoptotic (%) [7]: 40%
- Population Fragmented Nuclei (%) [7]: 5%
- Population Healthy Nuclei (%) [7]: 86%
- Population Hoechst High Intensity Objects (%) [7]: 2%
- Population Membrane Permeable-Phenotype (%) [7]: 15%
- Population Mitochondria Different-Phenotype (%) [7]: 10%
- Population Mitotic Cells (%) [7]: 59%
- Population Normal (%) [7]: 97%
- Population Pyknosed Nuclei (%) [7]: 8%
- Population Tubulin-Different-Phenotype (%) [7]: 14%
- Total Cell Count [7]: 184
- Population Apoptotic (%) [8]: 50%
- Population Fragmented Nuclei (%) [8]: 6%
- Population Healthy Nuclei (%) [8]: 87%
- Population Hoechst High Intensity Objects (%) [8]: 9%
- Population Membrane Permeable-Phenotype (%) [8]: 18%
- Population Mitochondria Different-Phenotype (%) [8]: 24%
- Population Mitotic Cells (%) [8]: 50%
- Population Normal (%) [8]: 90%
- Population Pyknosed Nuclei (%) [8]: 5%
- Population Tubulin-Different-Phenotype (%) [8]: 22%
- Total Cell Count [8]: 114

Compound: CCNc1cc(N[C@H]2CC[C@H](O)CC2)nc(Nc2ccc3c(ccn3Cc3ccccc3)c2)n1
- Population Apoptotic (%) [9]: 37%
- Population Fragmented Nuclei (%) [9]: 14%
- Population Healthy Nuclei (%) [9]: 59%
- Population Hoechst High Intensity Objects (%) [9]: 6%
- Population Membrane Permeable-Phenotype (%) [9]: 39%
- Population Mitochondria Different-Phenotype (%) [9]: 98%
- Population Mitotic Cells (%) [9]: 62%
- Population Normal (%) [9]: 93%
- Population Pyknosed Nuclei (%) [9]: 25%
- Population Tubulin-Different-Phenotype (%) [9]: 100%
- Total Cell Count [9]: 243
- Population Apoptotic (%) [10]: 62%
- Population Fragmented Nuclei (%) [10]: 20%
- Population Healthy Nuclei (%) [10]: 57%
- Population Hoechst High Intensity Objects (%) [10]: 7%
- Population Membrane Permeable-Phenotype (%) [10]: 69%
- Population Mitochondria Different-Phenotype (%) [10]: 100%
- Population Mitotic Cells (%) [10]: 37%
- Population Normal (%) [10]: 92%
- Population Pyknosed Nuclei (%) [10]: 22%
- Total Cell Count [10]: 117
- Population Apoptotic (%) [1]: 64%
- Population Fragmented Nuclei (%) [1]: 4%
- Population Healthy Nuclei (%) [1]: 81%
- Population Hoechst High Intensity Objects (%) [1]: 1%
- Population Membrane Permeable-Phenotype (%) [1]: 33%
- Population Mitochondria Different-Phenotype (%) [1]: 30%
- Population Mitotic Cells (%) [1]: 35%
- Population Normal (%) [1]: 98%
- Population Pyknosed Nuclei (%) [1]: 13%
- Population Tubulin-Different-Phenotype (%) [1]: 88%
- Total Cell Count [1]: 129
- Population Apoptotic (%) [2]: 42%
- Population Fragmented Nuclei (%) [2]: 11%
- Population Healthy Nuclei (%) [2]: 75%
- Population Hoechst High Intensity Objects (%) [2]: 11%
- Population Membrane Permeable-Phenotype (%) [2]: 18%
- Population Mitochondria Different-Phenotype (%) [2]: 55%
- Population Mitotic Cells (%) [2]: 57%
- Population Normal (%) [2]: 88%
- Population Tubulin-Different-Phenotype (%) [2]: 76%
- Total Cell Count [2]: 120
- Population Apoptotic (%) [11]: 65%
- Population Fragmented Nuclei (%) [11]: 14%
- Population Healthy Nuclei (%) [11]: 46%
- Population Hoechst High Intensity Objects (%) [11]: 4%
- Population Membrane Permeable-Phenotype (%) [11]: 83%
- Population Mitotic Cells (%) [11]: 34%
- Population Normal (%) [11]: 95%
- Population Pyknosed Nuclei (%) [11]: 39%
- Population Tubulin-Different-Phenotype (%) [11]: 99%
- Total Cell Count [11]: 273
- Population Apoptotic (%) [12]: 71%
- Population Fragmented Nuclei (%) [12]: 23%
- Population Healthy Nuclei (%) [12]: 47%
- Population Hoechst High Intensity Objects (%) [12]: 10%
- Population Membrane Permeable-Phenotype (%) [12]: 92%
- Population Mitochondria Different-Phenotype (%) [12]: 100%
- Population Mitotic Cells (%) [12]: 28%
- Population Normal (%) [12]: 89%
- Population Pyknosed Nuclei (%) [12]: 29%
- Population Tubulin-Different-Phenotype (%) [12]: 100%
- Total Cell Count [12]: 121
- Population Apoptotic (%) [5]: 33%
- Population Fragmented Nuclei (%) [5]: 9%
- Population Healthy Nuclei (%) [5]: 77%
- Population Hoechst High Intensity Objects (%) [5]: 2%
- Population Membrane Permeable-Phenotype (%) [5]: 22%
- Population Mitochondria Different-Phenotype (%) [5]: 42%
- Population Mitotic Cells (%) [5]: 66%
- Population Normal (%) [5]: 97%
- Population Pyknosed Nuclei (%) [5]: 12%
- Population Tubulin-Different-Phenotype (%) [5]: 69%
- Total Cell Count [5]: 167
- Population Apoptotic (%) [6]: 70%
- Population Fragmented Nuclei (%) [6]: 14%
- Population Healthy Nuclei (%) [6]: 71%
- Population Hoechst High Intensity Objects (%) [6]: 9%
- Population Membrane Permeable-Phenotype (%) [6]: 23%
- Population Mitochondria Different-Phenotype (%) [6]: 53%
- Population Mitotic Cells (%) [6]: 29%
- Population Normal (%) [6]: 90%
- Population Pyknosed Nuclei (%) [6]: 14%
- Population Tubulin-Different-Phenotype (%) [6]: 65%
- Total Cell Count [6]: 132
